Measurements: ChEMBL document CHEMBL4689842, “EUbOPEN Chemogenomics Library wave 1” (2021)

System: Fibroblast
Experiment: Multiplex assay against human fibroblast
Assay type: toxicity, cell-based
Procedure, shortened: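 Live cells were stained at seeding with Hoechst33342, BioTracker Green Microtubule Cytoskeleton Dye, MitoTracker Red and Annexin V Alexa Fluor 680, then imaged on a CQ1 microscope at 37°C and 5% CO2 after compound addition. CellPathfinder machine-learning gating split cells into Hoechst high-intensity objects or normal cells. Normal cells were split into healthy, pyknosed or fragmented nuclei, and pyknosed cells into mitotic or apoptotic. Tubulin, mitochondrial-mass and membrane-permeability phenotypes are per cents of healthy-nucleus cells.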

[1] = 12 h, 1 µM, compound concentration 1 uM, replicate 1
[2] = 12 h, 1 µM, compound concentration 1 uM, replicate 2
[3] = 12 h, 10 µM, compound concentration 10 uM, replicate 1
[4] = 12 h, 10 µM, compound concentration 10 uM, replicate 2
[5] = 24 h, 1 µM, compound concentration 1 uM, replicate 1
[6] = 24 h, 1 µM, compound concentration 1 uM, replicate 2
[7] = 24 h, 10 µM, compound concentration 10 uM, replicate 1
[8] = 24 h, 10 µM, compound concentration 10 uM, replicate 2
[9] = 48 h, 1 µM, compound concentration 1 uM, replicate 1
[10] = 48 h, 1 µM, compound concentration 1 uM, replicate 2
[11] = 48 h, 10 µM, compound concentration 10 uM, replicate 1
[12] = 48 h, 10 µM, compound concentration 10 uM, replicate 2

Question: What does the source list for `CN1C2CCC1CC(OC(c1ccc(F)cc1)c1ccc(F)cc1)C2.Cl` (centres undefined)?
Answer: Population Apoptotic (%) [1]: 53%; Population Fragmented Nuclei (%) [1]: 26%; Population Healthy Nuclei (%) [1]: 45%; Population Hoechst High Intensity Objects (%) [1]: 12%; Population Membrane Permeable-Phenotype (%) [1]: 21%; Population Mitochondria Different-Phenotype (%) [1]: 11%; Population Mitotic Cells (%) [1]: 46%; Population Normal (%) [1]: 87%; Population Pyknosed Nuclei (%) [1]: 27%; Population Tubulin-Different-Phenotype (%) [1]: 52%; Total Cell Count [1]: 106; Population Apoptotic (%) [2]: 100%; Population Fragmented Nuclei (%) [2]: 5%; Population Healthy Nuclei (%) [2]: 92%; Population Hoechst High Intensity Objects (%) [2]: 2%; Population Membrane Permeable-Phenotype (%) [2]: 3%; Population Mitochondria Different-Phenotype (%) [2]: 4%; Population Mitotic Cells (%) [2]: 0%; Population Normal (%) [2]: 97%; Population Pyknosed Nuclei (%) [2]: 1%; Population Tubulin-Different-Phenotype (%) [2]: 8%; Total Cell Count [2]: 69; Population Apoptotic (%) [3]: 64%; Population Fragmented Nuclei (%) [3]: 31%; Population Healthy Nuclei (%) [3]: 50%; Population Hoechst High Intensity Objects (%) [3]: 9%; Population Mitochondria Different-Phenotype (%) [3]: 37%; Population Mitotic Cells (%) [3]: 36%; Population Normal (%) [3]: 90%; Population Pyknosed Nuclei (%) [3]: 18%; Population Tubulin-Different-Phenotype (%) [3]: 68%; Total Cell Count [3]: 148; Population Apoptotic (%) [4]: 80%; Population Fragmented Nuclei (%) [4]: 8%; Population Healthy Nuclei (%) [4]: 78%; Population Hoechst High Intensity Objects (%) [4]: 6%; Population Membrane Permeable-Phenotype (%) [4]: 10%; Population Mitochondria Different-Phenotype (%) [4]: 89%; Population Mitotic Cells (%) [4]: 20%; Population Normal (%) [4]: 93%; Population Pyknosed Nuclei (%) [4]: 13%; Population Tubulin-Different-Phenotype (%) [4]: 49%; Total Cell Count [4]: 78; Population Apoptotic (%) [5]: 53%; Population Fragmented Nuclei (%) [5]: 24%; Population Healthy Nuclei (%) [5]: 58%; Population Hoechst High Intensity Objects (%) [5]: 13%; Population Membrane Permeable-Phenotype (%) [5]: 26%; Population Mitochondria Different-Phenotype (%) [5]: 4%; Population Mitotic Cells (%) [5]: 46%; Population Normal (%) [5]: 86%; Population Pyknosed Nuclei (%) [5]: 17%; Population Tubulin-Different-Phenotype (%) [5]: 58%; Total Cell Count [5]: 99; Population Apoptotic (%) [6]: 20%; Population Fragmented Nuclei (%) [6]: 3%; Population Healthy Nuclei (%) [6]: 90%; Population Hoechst High Intensity Objects (%) [6]: 2%; Population Membrane Permeable-Phenotype (%) [6]: 4%; Population Mitotic Cells (%) [6]: 80%; Population Normal (%) [6]: 97%; Population Pyknosed Nuclei (%) [6]: 6%; Population Tubulin-Different-Phenotype (%) [6]: 8%; Total Cell Count [6]: 82; Population Apoptotic (%) [7]: 38%; Population Fragmented Nuclei (%) [7]: 38%; Population Healthy Nuclei (%) [7]: 45%; Population Hoechst High Intensity Objects (%) [7]: 17%; Population Membrane Permeable-Phenotype (%) [7]: 15%; Population Mitochondria Different-Phenotype (%) [7]: 40%; Population Mitotic Cells (%) [7]: 61%; Population Normal (%) [7]: 82%; Population Pyknosed Nuclei (%) [7]: 15%; Population Tubulin-Different-Phenotype (%) [7]: 60%; Total Cell Count [7]: 160; Population Apoptotic (%) [8]: 80%; Population Fragmented Nuclei (%) [8]: 16%; Population Healthy Nuclei (%) [8]: 64%; Population Hoechst High Intensity Objects (%) [8]: 3%; Population Membrane Permeable-Phenotype (%) [8]: 6%; Population Mitochondria Different-Phenotype (%) [8]: 78%; Population Mitotic Cells (%) [8]: 20%; Population Normal (%) [8]: 96%; Population Pyknosed Nuclei (%) [8]: 19%; Population Tubulin-Different-Phenotype (%) [8]: 25%; Total Cell Count [8]: 107; Population Apoptotic (%) [9]: 28%; Population Fragmented Nuclei (%) [9]: 34%; Population Healthy Nuclei (%) [9]: 52%; Population Hoechst High Intensity Objects (%) [9]: 13%; Population Membrane Permeable-Phenotype (%) [9]: 22%; Population Mitochondria Different-Phenotype (%) [9]: 1%; Population Mitotic Cells (%) [9]: 71%; Population Normal (%) [9]: 86%; Population Pyknosed Nuclei (%) [9]: 12%; Population Tubulin-Different-Phenotype (%) [9]: 45%; Total Cell Count [9]: 126; Population Apoptotic (%) [10]: 0%; Population Healthy Nuclei (%) [10]: 64%; Population Hoechst High Intensity Objects (%) [10]: 11%; Population Membrane Permeable-Phenotype (%) [10]: 9%; Population Mitochondria Different-Phenotype (%) [10]: 6%; Population Mitotic Cells (%) [10]: 100%; Population Normal (%) [10]: 88%; Population Pyknosed Nuclei (%) [10]: 0%; Population Tubulin-Different-Phenotype (%) [10]: 47%; Total Cell Count [10]: 127; Population Apoptotic (%) [11]: 80%; Population Fragmented Nuclei (%) [11]: 47%; Population Healthy Nuclei (%) [11]: 45%; Population Hoechst High Intensity Objects (%) [11]: 25%; Population Membrane Permeable-Phenotype (%) [11]: 9%; Population Mitochondria Different-Phenotype (%) [11]: 27%; Population Mitotic Cells (%) [11]: 20%; Population Normal (%) [11]: 74%; Population Pyknosed Nuclei (%) [11]: 7%; Population Tubulin-Different-Phenotype (%) [11]: 78%; Total Cell Count [11]: 191; Population Apoptotic (%) [12]: 100%; Population Fragmented Nuclei (%) [12]: 64%; Population Healthy Nuclei (%) [12]: 35%; Population Hoechst High Intensity Objects (%) [12]: 16%; Population Membrane Permeable-Phenotype (%) [12]: 11%; Population Mitochondria Different-Phenotype (%) [12]: 18%; Population Mitotic Cells (%) [12]: 0%; Population Normal (%) [12]: 83%; Population Pyknosed Nuclei (%) [12]: 0%; Population Tubulin-Different-Phenotype (%) [12]: 79%; Total Cell Count [12]: 259
